# Marks after values point to notes of the source that are not given here.
# Key:
# FXR = details: read-out: FXR EC50; in vitro; cited from earlier work
# TGR5 = details: read-out: TGR5 EC50; in vitro; cited from earlier work
# FXR target genes = experiment: Hepatic and ileal FXR target gene expression by RNA sequencing, 14 d dosing; type: in vivo; details: 1-30 mg/kg PO, 2 wk, lean C57Bl6 mice, RNAseq
# How it was run: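 Lean chow-fed C57Bl6 mice received FXR-agonist test compounds at 1, 3, 10 or 30 mg/kg PO QD for 14 d. Liver and ileum transcriptomes were profiled by RNA sequencing using stranded mRNA libraries on a NextSeq 500. Prototypic FXR target genes were analysed by two-way ANOVA with Bonferroni post-hoc test against untreated (dose 0) animals.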
# ob/ob-NASH mice = experiment: Liver histology; type: in vivo; details: 16 wk; for Collagen 1a1 (fibrosis) % fractional area, Before treatment / Galectin-3 (inflammation) % fractional area, Before treatment / Lipid (steatosis) % fractional area, Before treatment: baseline biopsy; for Collagen 1a1 (fibrosis) % fractional area, Before treatment / Galectin-3 (inflammation) % fractional area, Before treatment / Lipid (steatosis) % fractional area, Before treatment / Collagen 1a1 (fibrosis) % fractional area, After treatment / Galectin-3 (inflammation) % fractional area, After treatment / Lipid (steatosis) % fractional area, After treatment: mean ± SE
# How it was run: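 Biopsy-confirmed ob/ob-NASH mice (AMLN diet; n = 11-12/group, stratified by Col1a1 fibrosis) were dosed orally with vehicle or test compound for 16 wk. Baseline biopsies and terminal left lateral lobe samples were fixed overnight in 4% PFA, paraffin-sectioned at 3 μm, and stained with HE, anti-Col1a1 and anti-galectin-3. Scoring was blinded. Immunoreactive area was expressed as % of parenchymal area after subtracting fat area from adjacent HE sections. Responders had ≥1-point change (χ2 test).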
# [1] = LC/MS/MS determination of compound levels in liver and ileum, 14 d dosing; type: in vivo; details: 1-30 mg/kg PO, chow-fed C57Bl6 mice
# How it was run: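 Chow-fed C57Bl6 mice were dosed PO QD with test compounds at 1-30 mg/kg for 14 d. Weighed liver and ileum were bead-homogenised in 7 volumes of 80/20 ACN/HBSS and centrifuged. Supernatant was dried under nitrogen and reconstituted in 60/40 methanol/10 mmol/L ammonium acetate with 25 nmol/L d5-GCA internal standard, then filtered. Analysis used UHPLC-high-resolution MS in negative ESI with a C18 column at 45 °C and matrix-matched quadratic (1/x) calibration.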
# [2] = 10 mg/kg, subjects achieving > 1 points improvement in score from baseline
structure (smiles),measurement,setting,value
"CC[C@H]1[C@@H](O)[C@@H]2[C@H](CC[C@]3(C)[C@@H]([C@H](C)CCC(=O)O)CC[C@@H]23)[C@@]2(C)CC[C@@H](O)C[C@@H]12 [OCA, obeticholic acid]","hepatic FXR target gene expression (BSEP, OST, CYP8b1, SHP)",FXR target genes,regulated hepatic FXR genes
same,"ileal FXR target gene expression (SHP, FGF-15)",FXR target genes,more pronounced effects
same,Fibrosis stage: No improvement (number of mice),ob/ob-NASH mice; 10 mg/kg,10
same,Fibrosis stage: With improvement (number of mice),ob/ob-NASH mice; 10 mg/kg,2
same,NAS: No improvement (number of mice),ob/ob-NASH mice; 10 mg/kg,8
same,NAS: With improvement (number of mice),ob/ob-NASH mice; 10 mg/kg,4
same,"Collagen 1a1 (fibrosis) % fractional area, Before treatment",ob/ob-NASH mice; 10 mg/kg,0.9 ± 0.1 % fractional area
same,"Galectin-3 (inflammation) % fractional area, Before treatment",ob/ob-NASH mice; 10 mg/kg,5.5 ± 0.3 % fractional area
same,"Lipid (steatosis) % fractional area, Before treatment",ob/ob-NASH mice; 10 mg/kg,33.4 ± 0.8 % fractional area
same,"Collagen 1a1 (fibrosis) % fractional area, After treatment",ob/ob-NASH mice; 10 mg/kg,9.0 ± 0.6 ^a % fractional area
same,"Galectin-3 (inflammation) % fractional area, After treatment",ob/ob-NASH mice; 10 mg/kg,5.0 ± 0.2 ^a % fractional area
same,"Lipid (steatosis) % fractional area, After treatment",ob/ob-NASH mice; 10 mg/kg,31.8 ± 0.4 % fractional area
same,Fibrosis stage: % improving,ob/ob-NASH mice; [2],17%
same,NAS: % improving,ob/ob-NASH mice; [2],33%
same,Fibrosis stage: No improvement (number of mice),ob/ob-NASH mice; 30 mg/kg,7
same,Fibrosis stage: With improvement (number of mice),ob/ob-NASH mice; 30 mg/kg,4
same,NAS: No improvement (number of mice),ob/ob-NASH mice; 30 mg/kg,0
same,NAS: With improvement (number of mice),ob/ob-NASH mice; 30 mg/kg,11
same,"Collagen 1a1 (fibrosis) % fractional area, Before treatment",ob/ob-NASH mice; 30 mg/kg,1.2 ± 0.2 % fractional area
same,"Galectin-3 (inflammation) % fractional area, Before treatment",ob/ob-NASH mice; 30 mg/kg,5.5 ± 0.4 % fractional area
same,"Lipid (steatosis) % fractional area, Before treatment",ob/ob-NASH mice; 30 mg/kg,32.2 ± 1.1 % fractional area
same,"Collagen 1a1 (fibrosis) % fractional area, After treatment",ob/ob-NASH mice; 30 mg/kg,8.0 ± 0.7 ^a % fractional area
same,"Galectin-3 (inflammation) % fractional area, After treatment",ob/ob-NASH mice; 30 mg/kg,4.0 ± 0.4 ^a % fractional area
same,"Lipid (steatosis) % fractional area, After treatment",ob/ob-NASH mice; 30 mg/kg,22.7 ± 1.0 ^a % fractional area
same,NAS: % improving,"ob/ob-NASH mice; 30 mg/kg, subjects achieving > 1 points improvement in score from baseline",100% ^a
same,ileal drug concentration compared to the liver,[1],approximately two-fold

# Source: publication PMC5768938 (World Journal of Gastroenterology, 2018)
